WT yeast gro inh – growth inhibition of WT yeast, mitochondrial fusion screen | mitochondrial fusion phenotypic screen, WT strain | inhibition, % at 10 µM | 2.1% of 190,000 active | AID 1362; in the data active = inhibition above about 58%; tested in S. cerevisiae
Diaph act CS – diaphorase activation or chemical reduction counter-screen; Diaphorase/resazurin coupled assay, resorufin fluorescence, 16 min; active compounds read high; 1 = vehicle wells, 0 = NADH-free wells; 0.005% of 190,000 active; AID 1229; activation factor at 20 µM;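 active = diaphorase activity raised at least twofold by the compound at 20 µM; inactive = activation factor below 2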
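Material: Clostridium kluyveri diaphorase, purified enzyme; Quantity: enzyme 0.07 U/mL final; Medium: HEPES pH 7.4 buffer with MgCl2 and Tween 20; Dosing: single compound dose of 20 µM, 1% DMSO final; Schedule: 16 min reaction at room temperature; Measured by: red resorufin fluorescence at 544/590 nm excitation/emission.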
ROMK mod – modulators of human ROMK potassium channel | P48048 | Tet-inducible ROMK, thallium flux fluorescence; actives lie on both sides | B-score at 10 µM | 2% of 130,000 active;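 active = signal ratio slope over the read window, or its plate-corrected B-score, at least 3 SD from the plate mean, either direction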;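 also: B-score of the F/F0 ratio slope over 7 to 12 s after thallium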
Diaphorase inh – inhibits diaphorase or chemically oxidizes, flagging diaphorase assay artifacts. 0.69% of 190,000 active. AID 1217. diaphorase resazurin-to-resorufin fluorescence, NADH, 16 min; bacterial (C. kluyveri) enzyme, not human. inhibition, % at 20 µM;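 active = primary screen inhibition at 20 µM above a set limit, cut at about 50% in these data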;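 also: plate controls were DMSO with full reaction for no effect and wells lacking NADH for full effect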
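Detection: fluorescence of resorufin formed from resazurin, Ex 544/Em 590 nm; test system: Clostridium kluyveri diaphorase enzyme; amount: 0.14 U/mL diaphorase, enzyme working solution; times: 16-min room-temperature incubation before reading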
KCC2 mod – KCC2 (human) Cl- transport modulation | Q9H2X9 | KCC2 cells, thallium flux FluoZin-2 fluorescence | B-score of Tl+ flux slope (higher = more flux/activation; lower = inhibition) at 10 µM | 2.2% of 190,000 active;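 active = thallium flux slope and its plate-corrected score both differing from the plate sample mean at a set confidence after two filtering rounds, in either direction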;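 also: slope of fluorescence scaled to starting intensity during 10 to 20 s after thallium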
Lmaj promast – inhibitors of Leishmania major promastigote growth. Leishmania major promastigotes, resazurin fluorescence viability. 9% of 200,000 active. inhibition, % at 10 µM; in the data active = inhibition above about 50%;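 also: promastigotes grown with compound for 44 hours at 28 °C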
ROMK hit retest – confirmation of human ROMK potassium channel modulators | 54% of 3,000 active | shares compounds with ROMK mod | ROMK thallium flux, fluorescence ratio; active compounds read low | AID 1917 | normalized thallium flux (F/F0 slope) at 10 µM;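 active = Flux at 10 µM at least 3 SD below or above vehicle control mean in one or both replicates; inconclusive = no clear call, values can overlap the other calls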
An asterisk follows results filed as active; u = inconclusive; x = not tested or not shown. In the library only some 12% were active in any assay of this set; here they are far more common.

SMILES	WT yeast gro inh	Diaph act CS	ROMK mod	Diaphorase inh	KCC2 mod	Lmaj promast	ROMK hit retest
CCCCC(=O)NC(=S)Nc1cccc(Cl)c1N1CCCCC1	10	0.8	0.16	25	0.011	11	x
O=C1/C(=C\c2ccc(O)c(O)c2)C(c2ccccc2)=NN1c1ccccc1	6	0.4	-3.9*	65*	-0.62	99*	u
O=C(COC(=O)/C=C/c1ccc([N+](=O)[O-])cc1)NCc1ccc2c(c1)OCO2	x	x	x	x	-0.061	x	0.079
COC(Cn1c2c(c3cc(C)ccc31)CCCC2NCc1ccccc1)OC (stereo not given)	x	x	-3.9*	x	-0.67	x	0.066*
O=C(O)Cc1csc(-c2ccc(F)cc2)n1	1	1.1	3*	-12	-0.1	-3	u
CCNc1nc(Cl)nc(NNC(=O)C(C)Oc2ccccc2)n1 (stereo not given)	-6	0.9	x	6	-1.6	-5	x
CCOc1ccc(-c2nc(CSCC(=O)N3CCN(c4cccc(OC)c4)CC3)c(C)o2)cc1	3	0.8	x	21	x	5	0.067*
COCC(=O)Nc1sc2c(c1C(=O)OC)C(C(=O)OC)CC2 (stereo not given)	-1	1	x	5	0.81	3	0.081
CN1CCN(CC(=O)Nc2cc(N(C)C)nc3ccccc23)CC1	15	1.4	0.027	-43	0.12	23	x
CC(C)CC(=O)Nc1ccccc1N1CCCC1	12	0.9	-6*	9	0.16	-1	0.073
CCSc1nnc(NC(=O)NC(C)(C(F)(F)F)C(F)(F)F)s1	7	0.9	-0.88	6	0.33	-3	x
CCCCCc1cc(O)c2c(C)cc(=O)oc2c1	-1	0.9	x	9	0.041	34	0.055*
COC(=O)CNC(c1ccccc1Cl)c1cc(Br)ccc1NS(=O)(=O)c1ccc(C)cc1 (stereo not given)	17	0.8	0.48	15	0.14	0	x
COc1ccc(OC)c(C(=O)c2coc3ccc(OCC(=O)O)cc23)c1	2	0.9	2.8*	11	x	1	0.07
Cc1cc(NC(=O)C2CCCC2)nc2c1c(=O)oc1ccccc12	26	0.8	-0.049	19	x	25	x
C=CCNC(=O)/C(C#N)=C/c1ccc(OS(=O)(=O)c2ccc(C)cc2)c(OC)c1	42	0.8	-4.6*	20	0.054	92*	0.042*
CC1=C(Cl)C2=NS(=O)(=O)CCN2C=C1Cl	-3	1	-0.45	-3	0.0051	-4	x
O=C(Nc1cccc(Cl)c1N1CCCC1)c1cc2ccccc2o1	55	0.9	x	5	0.29	6	x
O=C(COC(=O)c1cc(-c2ccc(F)cc2)nc2ccccc12)NCC1CCCO1 (stereo not given)	9	1	-4.4*	3	-0.69	-1	0.066*
Cn1ccnc1SCC(=O)c1ccc([N+](=O)[O-])cc1	2	0.9	0.7	7	1.4	14	x
CCCSc1nnc(Cn2c(=O)sc3ccccc32)n1C	-2	0.9	x	14	-0.24	-7	x
N#Cc1ccccc1Cn1c(=O)n(CCCC(=O)NCc2ccc3c(c2)OCO3)c(=O)c2ccccc21	2	0.9	3.6*	6	0.69	10	0.086
O=C(Nc1ccc(S(=O)(=O)Nc2nccs2)cc1)c1cc(-c2ccccc2Cl)nc2ccccc12	-10	0.8	4.2*	19	2.5	7	0.088
COc1ccc(/C=N/NC(=O)c2cc(C(C)(C)C)[nH]n2)cc1COc1ccc(F)cc1F	0	1	-11*	3	-0.41	19	0.083
CCN1CCN(CCNC(=O)c2ccc(/C=C3/Sc4ccccc4N(Cc4ccccc4C)C3=O)cc2)CC1	77*	1.4	-3.6*	-41	0.35	100*	0.078
SMILES	WT yeast gro inh	Diaph act CS	ROMK mod	Diaphorase inh	KCC2 mod	Lmaj promast	ROMK hit retest
CCOc1ccc2c(c1)/C(=N/N1C(=O)c3ccccc3C1=O)C(=O)N2	1	1.2	x	-15	0.66	-13	x
CCOC(=O)c1c(C)n(C)c2ccc(OC(=O)c3ccc(N4C(=O)CCC4=O)cc3)cc12	-13	0.8	0.016	23	-0.22	31	x
C=CCOC(=O)C1=C[C@@H](c2ccc(C(F)(F)F)cc2)[C@H](CCCO)[C@@H](OCC)O1	-5	0.6	x	38	-0.25	2	x
CC(C)c1ccc(OCC(=O)N(c2ccccn2)C2CCCCC2)cc1	36	1	-2.6*	3	-1.5	11	0.055*
CCOc1ccc(-n2c(SCC(=O)Nc3cc(C)on3)nc3c([nH]c4ccccc43)c2=O)cc1	19	0.9	x	5	-1.2	6	x
CS(=O)(=O)NCC(c1cccnc1)N1CCN(c2ccc(F)cc2)CC1 (stereo not given)	11	0.9	x	8	x	45	x
CNC(=O)c1sccc1-n1cccc1	-15	1	2.9*	4	1.1	-3	0.076
COC(=O)Cc1cc(=O)n2[nH]c(C(F)(F)F)nc2n1	-1	1	x	0	-0.53	-4	x
COc1ccc(NC(=O)Cc2ccccc2)cn1	-6	0.9	-0.039	8	-0.49	-3	x
O=C(OCC#CCSc1nnc(-c2ccccc2)o1)c1cccs1	-11	0.9	-2.6	14	0.47	2	0.058*
O=C(c1cccnc1)N1CCN(c2c(Cl)cccc2[N+](=O)[O-])CC1	1	1	0.22	4	0.59	-5	x
Cn1c(=O)c(C(=O)CSc2nnc(Nc3ccccc3)s2)c(N)n(Cc2ccccc2)c1=O	-12	1	0.28	1	0.8	-1	x
CC(=O)c1ccc(Nc2cc(C)nc3c(C)cccc23)cc1	1	x	4.2*	x	-1.6	27	0.087
CC(=O)Nc1ccc(OCCC[n+]2ccccc2)cc1	-2	1.1	x	-8	-0.87	-4	x
CCOc1ccccc1/C=C(/NC(=O)c1ccccc1)C(=O)NC(C)c1ccccc1 (stereo not given)	-16	0.9	-0.19	7	-1	9	x
C(=C/c1ccnc2nc(SC/C=C/c3ccccc3)nn12)/c1ccccc1	-4	0.9	x	13	-0.019	-4	x
COc1cc(C(=O)N2CCN(Cc3ccccc3C(F)(F)F)CC2)cc(OC)c1OC	-2	0.8	-2.6*	19	x	3	0.077
N#C/C(=C\c1ccc(N2CCOCC2)o1)c1ccccc1	2	0.9	x	5	-0.62	18	x
CCn1cc(/C=N\NC(=O)Cc2ccc([N+](=O)[O-])cc2)c(C)n1	-2	0.9	-0.31	5	-0.98	-2	x
COC(CNC(=O)c1cc(Sc2nnc(C)s2)nc2ccccc12)OC	-7	0.9	x	11	0.16	-1	x
CCCc1nc(SCC(=O)N2CCC(Cc3ccccc3)CC2)c2c(=O)n(C)c(=O)n(C)c2n1	81*	0.7	x	30	-2	10	u
CO/N=C\CC(=O)Nc1ccc(Cl)c(Cl)c1	14	0.9	4.7*	8	0.0063	-1	0.082
